In one assay the test system is Leishmania donovani. Nature of the assay: Antileishmanial activity against Leishmania donovani MHOM/SD/62/IS-CL2D axenic amastigotes after 3 days. Format: functional, organism-based. The following applies: 72 h. The procedure, abridged: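 Amastigote-like L. donovani parasites were grown axenically in vitro and exposed to compounds for three days. Viability was read with a tetrazolium dye-based reagent, following a previously described protocol.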

The test system of a further assay is Vero. Briefly: Cytotoxicity against african green monkey Vero cells. The conditions noted are these: Chlorocebus sabaeus. Format: cell-based.
For a further assay, the system named is PC-3. Nature of the assay: Cytotoxicity against human PC3 cells. The class given is cell-based.
The subject of assay [1] is Trypanosoma brucei brucei. Nature of the assay: Antitrypanosomal activity against Trypanosoma brucei brucei MITat 1.2 variant 221 after 72 hrs. Format: functional, organism-based. The procedure, abridged:
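Bloodstream-form parasites grown axenically in HMI-9, seeded late log phase at 10⁵ cells/mL, exposed with or without compound 72 h at 37 °C, humidified 5% CO₂. p-Nitrophenyl phosphate (20 mg/mL solution in 1 M NaOAc pH 5.5, 1% Triton X-100) added, further 6-8 h at 37 °C; acid phosphatase read at 405 nm. IC50 versus untreated control from four-parameter dose-response fit.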

Assay [2] can be described thus: Selectivity of IC50 for Trypanosoma brucei brucei MITat 1.2 variant 221 to IC50 for african green monkey Vero cells.

The values below come from ChEMBL document CHEMBL1157220, “Isoflavonoids and other compounds from Psorothamnus arborescens with antiprotozoal activities” (J Nat Prod, 2006).

Structures are written as SMILES. Some results are limits rather than exact numbers.

On to `COc1cc(OC)c2c(=O)c(-c3cc(CC=C(C)C)c(OC)c(OC)c3)coc2c1`, for which the IC50 in the assay with Leishmania donovani came to 41.4 µM; with Vero, 44.3 µM; with PC-3 it was 30.9 µM; in assay [1], 7.8 µM.

`N=C(N)c1ccc(OCCCCCOc2ccc(C(=N)N)cc2)cc1` [PENTAMIDINE] had an IC50 in the assay on Leishmania donovani of 1.5 µM.

On to `O=c1cc(-c2ccc(O)cc2)oc2cc(O)cc(O)c12` [APIGENIN], for which the IC50 in assay [1] amounted to 11.9 µM.

For `CC1(C)CCc2c(-c3coc4cc(O)cc(O)c4c3=O)ccc(O)c2O1`, the IC50 amounted to 38.4 µM in the assay with Leishmania donovani, 107 µM in the assay with PC-3 and 57.9 µM in assay [1].

On to `COc1ccc2c(C=O)c(-c3cc4c(cc3O)OCO4)oc2c1`, for which the IC50 (in the assay on Leishmania donovani; in the assay on Vero; with PC-3; in assay [1]) was greater than 250 µM in each case.

For `CC(C)=CCc1cc(-c2coc3cc(O)cc(O)c3c2=O)cc(O)c1O` [GLYCYRRHISOFLAVONE], the IC50 was determined as 46.3 µM in the assay with Leishmania donovani, 52.8 µM in the assay on Vero, 62.1 µM in the assay with PC-3 and 33 µM in assay [1].

`C=CC(C)(C)c1cc(OC(C)=O)c(OC(C)=O)cc1-c1coc2cc(OC(C)=O)cc(OC(C)=O)c2c1=O` [FREMONTIN TETRAACETATE]: the IC50 in the assay on Leishmania donovani was determined as 42.7 µM; with PC-3, 66.2 µM; in assay [1], 67.8 µM.

Regarding `C=CC(C)(C)c1cc(OC)c(OC)cc1-c1coc2cc(OC)cc(O)c2c1=O` [TRIMETHYLFREMONTIN], the half-inhibitory concentration (IC50) in the assay with Leishmania donovani is greater than 250 µM; in the assay with PC-3, 146 µM; in assay [1] it was 32.3 µM.

`CC1(C)CCc2cc(-c3coc4cc(O)cc(O)c4c3=O)cc(O)c2O1`: the IC50 in the assay on Leishmania donovani was found to be 68.3 µM; in the assay on PC-3, 79.3 µM; in assay [1], 77 µM.

Turning to `COc1ccc(-c2coc3cc(O)ccc3c2=O)cc1O` [CALYCOSIN], the IC50 in the assay with Leishmania donovani worked out at 100 µM; in the assay on Vero, 159 µM; with PC-3, 130 µM; in assay [1] it was 12.7 µM. Further, in assay [2], the Selectivity ratio is listed as 15.

`COc1ccc(-c2coc3cc(OC)ccc3c2=O)cc1` gave an IC50 in assay [1] greater than 100 µM.

Turning to `C=CC(C)(C)c1cc(OC)c(OC)cc1-c1coc2cc(OC)cc(OC)c2c1=O`, the values for the half-maximal inhibitory concentration (IC50) (in the assay with Leishmania donovani; in the assay on PC-3; in assay [1]) were 86 µM, 134 µM and 41.7 µM, respectively.

On to `O=c1c(-c2ccc(O)c(O)c2)coc2cc(O)ccc12`, for which the figures for the IC50 (in the assay on Vero; in assay [1]) were 135 µM and 7.1 µM, respectively.

Consider `O=C(/C=C/c1ccc(O)cc1)c1ccc(O)cc1O` [ISOLIQUIRITIGENIN], for which the IC50 with Leishmania donovani was found to be 20.7 µM; with Vero, 65.6 µM; in the assay on PC-3 it was 46.4 µM; in assay [1], 32.8 µM.

`Cc1ccc(C(=O)Nc2ccc(S(=O)(=O)O)c3cc(S(=O)(=O)O)cc(S(=O)(=O)O)c23)cc1NC(=O)c1cccc(NC(=O)Nc2cccc(C(=O)Nc3cc(C(=O)Nc4ccc(S(=O)(=O)O)c5cc(S(=O)(=O)O)cc(S(=O)(=O)O)c45)ccc3C)c2)c1` [SURAMIN]: the IC50 in assay [1] came out at 0.19 µM.

Turning to `CC(C)=CCc1c(-c2coc3cc(O)cc(O)c3c2=O)ccc(O)c1O`, the IC50 in the assay with Leishmania donovani was 13 µM; with Vero, 37.5 µM; in the assay on PC-3 it was 12.7 µM; in assay [1], 12.1 µM.

`O=c1c(-c2ccc(O)cc2)coc2cc(O)cc(O)c12` [GENISTEIN]: the values for the IC50 (in the assay on Leishmania donovani; in the assay with Vero; in assay [1]) were 73 µM, 32.9 µM and 4.2 µM, respectively.

In the case of `COc1ccc(-c2coc3cc(O)ccc3c2=O)cc1` [FORMONONETIN], the IC50 in assay [1] was 90.2 µM.

Consider `O=c1c(-c2ccccc2)coc2cc(O)ccc12` [7-HYDROXY ISOFLAVONE], for which the IC50 with Leishmania donovani was 113 µM; in assay [1], 94.2 µM.

Turning to `CC1(C)CC[C@]2(C(=O)O)CC[C@]3(C)C(=CC[C@@H]4[C@@]5(C)CC[C@H](O)C(C)(C)[C@@H]5CC[C@]43C)[C@@H]2C1` [OLEANOLIC_ACID], the 50% inhibitory concentration (IC50) with Leishmania donovani was greater than 250 µM; in the assay on Vero, greater than 250 µM; with PC-3, 211 µM; in assay [1] it was 43.1 µM.

As to `COc1ccc(-c2coc3cc(O)cc(O)c3c2=O)cc1` [BIOCHANIN], the IC50 in the assay on Leishmania donovani turned out to be 89.9 µM; in assay [1] it was 12.3 µM.

Regarding `Oc1ccc2c(c1O)OCC1c3cc4c(cc3OC21)OCO4` (racemic), the half-maximal inhibitory concentration (IC50) worked out at 37.3 µM in the assay on Leishmania donovani, 3.3 µM in the assay on Vero, 28 µM with PC-3 and 3.7 µM in assay [1].

In the case of `Oc1ccc2c(c1)OCC1c3cc4c(cc3OC21)OCO4` (racemic), the 50% inhibitory concentration (IC50) with Leishmania donovani was greater than 250 µM; with Vero it was greater than 250 µM; with PC-3, greater than 250 µM; in assay [1] it was 130 µM.

Turning to `COc1cc2cc(c1Cl)N(C)C(=O)C[C@H](OC(=O)C(C)C)[C@]1(C)O[C@@H]1[C@H](C)[C@@H]1C[C@@](O)(NC(=O)O1)[C@H](OC)/C=C/C=C(\C)C2` [ANSAMITOCIN P3], the IC50 with Vero amounted to 0.0012 µM.

Molecule `COc1cc([C@@H]2c3cc4c(cc3[C@H](O)[C@H]3COC(=O)[C@H]23)OCO4)cc(OC)c1OC` [PODOFILOX] came in with an IC50 in the assay with PC-3 of 0.0125 µM.

The molecule `O=c1c(-c2ccc(O)cc2)coc2cc(O)ccc12` [DAIDZEIN] gave an IC50 in assay [1] of 23.7 µM.

Turning to `COc1cc(O)c2c(=O)c(-c3ccc(O)cc3)coc2c1` [PRUNETIN], the IC50 in assay [1] is 20.2 µM.

In general, IC50 refers to the concentration that inhibits the measured activity by half.
